# In ChEMBL document CHEMBL4014326, “Discovery of an Orally Bioavailable Benzimidazole Diacylglycerol Acyltransferase 1 (DGAT1) Inhibitor That Suppresses Body Weight Gain in Diet-Induced Obese Dogs and Postprandial Triglycerides in Humans” (J Med Chem, 2017):
# Active and inactive are the calls of the source. The calls are words filed in the database; no cut-off is given here.
# Legend:
# [1] = Clearance in Sprague-Dawley rat at 1 mg/kg, iv by LC/MS/MS analysis; assay type: ADME, organism-based; details: in vivo
# How it was run: (§1)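 Male Sprague-Dawley rats, 200-300 g, dosed iv (n = 2) or po (n = 3) as solutions in NMP/PG or PEG400/ETPGS vehicles. Blood was taken from a jugular vein catheter at 0.083 (iv only), 0.25, 0.5, 1, 2, 4, 6 and 8 h into EDTA tubes, and plasma was analysed by LC-MS/MS. Values are means ± SD.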
# [2] = Solubility of the compound at pH 6.8 after 24 hrs; assay type: physicochemical; details: buffer
# How it was run: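 Solubility was measured in pH 6.8 buffer after 24 h incubation.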
# [3] = target: T1, Diacylglycerol O-acyltransferase 1 (Mus musculus, UniProt Q9Z2A7); experiment: Inhibition of DGTA1 in mouse C2C12 cells assessed as inhibition of triglyceride formation after 2 hrs by LC/MS/MS analysis; assay type: cell-based
# T1 sequence (Q9Z2A7 whole entry): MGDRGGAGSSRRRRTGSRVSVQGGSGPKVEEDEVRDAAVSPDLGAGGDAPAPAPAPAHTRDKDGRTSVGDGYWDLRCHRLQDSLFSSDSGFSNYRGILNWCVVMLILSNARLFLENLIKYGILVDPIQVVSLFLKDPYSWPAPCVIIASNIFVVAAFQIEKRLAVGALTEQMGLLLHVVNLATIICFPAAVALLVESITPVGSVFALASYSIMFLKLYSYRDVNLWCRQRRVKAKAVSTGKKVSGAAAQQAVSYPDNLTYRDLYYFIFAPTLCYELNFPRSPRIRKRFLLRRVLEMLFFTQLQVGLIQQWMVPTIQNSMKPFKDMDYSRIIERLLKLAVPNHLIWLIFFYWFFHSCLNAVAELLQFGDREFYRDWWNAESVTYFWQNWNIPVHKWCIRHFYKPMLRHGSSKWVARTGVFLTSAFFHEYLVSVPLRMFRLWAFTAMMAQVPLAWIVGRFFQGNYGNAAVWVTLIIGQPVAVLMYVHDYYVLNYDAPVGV
# How it was run: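 C2C12 cells were seeded in DMEM with 5 mM glucose and 10% FBS for 18 h at 37 °C. Medium was then replaced with DMEM, 5 mM glucose and 250 µM oleate-BSA plus inhibitor (0.5% DMSO final) for 2 h at 37 °C. Cells were extracted with butanol containing tripalmitolein internal standard and triglyceride was read by LC-MS/MS. An 11-point, 3-fold dose response was run in quadruplicate.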
# [4] = Volume of distribution at steady state in Sprague-Dawley rat at 1 mg/kg, iv by LC/MS/MS analysis; assay type: ADME, organism-based; details: in vivo, read-out: Vdss; how it was run: as §1
# [5] = Permeability across basolateral to apical side in human Caco2 cells; assay type: ADME, cell-based; details: Caco-2, read-out: permeability
# How it was run: (§2)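 Caco-2 monolayer permeability was measured in the A-B and B-A directions, and the efflux ratio was taken as B-A/A-B.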
# [6] = Cmax in Sprague-Dawley rat at 3 mg/kg, po by LC/MS/MS analysis; assay type: ADME, organism-based; parameters: dose 3 mg/kg, route oral; details: in vivo; how it was run: as §1
# [7] = Permeability across apical to basolateral side in human Caco2 cells; assay type: ADME, cell-based; details: Caco-2, read-out: permeability; how it was run: as §2
# [8] = Oral bioavailability in Sprague-Dawley rat at 3 mg/kg by LC/MS/MS analysis; assay type: ADME, organism-based; details: in vivo; how it was run: as §1
# [9] = Tmax in Sprague-Dawley rat 3 mg/kg, po by LC/MS/MS analysis; assay type: ADME, organism-based; details: in vivo; how it was run: as §1
# [10] = AUC (0 to 8 hrs) in Sprague-Dawley rat at 3 mg/kg, po by LC/MS/MS analysis; assay type: ADME, organism-based; parameters: dose 3 mg/kg, time < 8 hr, route oral; details: in vivo; how it was run: as §1
# [11] = Half life in Sprague-Dawley rat at 1 mg/kg, iv by LC/MS/MS analysis; assay type: ADME, organism-based; details: in vivo; how it was run: as §1
# [12] = AUC (0 to 8 hrs) in Sprague-Dawley rat at 1mg/kg, iv by LC/MS/MS analysis; assay type: ADME, organism-based; parameters: time < 8 hr, dose 1 mg/kg, route intravenous; details: in vivo; how it was run: as §1
# [13] = Oral bioavailability in Sprague-Dawley rat at 5 mg/kg by LC/MS/MS analysis; assay type: ADME, organism-based; details: in vivo; how it was run: as §1
# [14] = AUC (0 to 8 hrs) in Sprague-Dawley rat at 5 mg/kg, po by LC/MS/MS analysis; assay type: ADME, organism-based; parameters: dose 5 mg/kg, time < 8 hr, route oral; details: in vivo; how it was run: as §1
# [15] = Cmax in Sprague-Dawley rat at 5 mg/kg, po by LC/MS/MS analysis; assay type: ADME, organism-based; parameters: dose 5 mg/kg, route oral; details: in vivo; how it was run: as §1
# [16] = Tmax in Sprague-Dawley rat 5 mg/kg, po by LC/MS/MS analysis; assay type: ADME, organism-based; details: in vivo; how it was run: as §1
# Rattus norvegicus = species on record: Rattus norvegicus; experiment: Antiobesity activity in rat assessed as suppression of postprandial triglyceride levels; assay type: functional
# Canis familiaris [17] = experiment: Antiobesity activity in fasted Beagle dog assessed as postprandial triglyceride AUC in plasma at 1 mg/kg administered via oral gavage prior to 30 mins of […] measured after 4 hrs (reference value: 35400 +/- 8863 mg/dL.min); assay type: functional, organism-based; parameters: dose 1 mg/kg, time < 4 hr; details: Canis lupus familiaris
# Homo sapiens = experiment: Antiobesity activity in high fat-fed human assessed as suppression of postprandial plasma triglyceride level compound administered as single oral dose; assay type: functional
# How it was run: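 Randomized, double-blind, placebo-controlled single ascending dose study in overweight or obese healthy adults aged 18-55. Single oral doses of 5-600 mg (n = 8 per dose) or placebo (n = 12) were given. About 1 h after dosing, subjects ate a ~1000 kcal, 55% fat test meal, and plasma triglycerides were compared against an untreated baseline meal test monitored for 9 h.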
# [18] = Ratio of IC50 for DGTA1 in mouse C2C12 cells to IC50 for recombinant human His6-tagged DGAT1; assay type: cell-based
# How it was run: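 Ratio of the C2C12 cellular IC50 to the enzymatic IC50. Enzyme assay: Sf9 membranes expressing human His6-DGAT1 with 50 µM diolein and 50 µM oleoyl-CoA in 50 mM HEPES pH 7.5, 5 mM MgCl2 and 10% ethanol, 30 min at room temperature. Triolein was read by LC-MS/MS, with a 10-point, 3-fold dose response run in duplicate.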
# [19] = Drug level in monkey hepatocytes treated with [3H]-3-(4-(6-(5-(4-Methoxyphenyl)-1,3,4-oxadiazol-2-yl)-1H-benzo[d]imidazol-2-yl)-3,5-dimethylphenyl)-2,2-dimethylpropanoic acid at 12.5 uM after 18 hrs; assay type: ADME, cell-based, Macaca mulatta, Hepatocyte; details: rhesus monkey
# How it was run: (§3)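 [3H]-labelled compound (12.5 µM) was incubated for 18 h with rat, dog, monkey or human hepatocytes, and metabolites were profiled.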
# [20] = Drug level in rat hepatocytes treated with [3H]-3-(4-(6-(5-(4-Methoxyphenyl)-1,3,4-oxadiazol-2-yl)-1H-benzo[d]imidazol-2-yl)-3,5-dimethylphenyl)-2,2-dimethylpropanoic acid at 12.5 uM after 18 hrs; assay type: ADME, cell-based, Hepatocyte; how it was run: as §3
# [21] = Drug level in human hepatocytes treated with [3H]-3-(4-(6-(5-(4-Methoxyphenyl)-1,3,4-oxadiazol-2-yl)-1H-benzo[d]imidazol-2-yl)-3,5-dimethylphenyl)-2,2-dimethylpropanoic acid at 12.5 uM after 18 hrs; assay type: ADME, cell-based, Hepatocyte; how it was run: as §3
# [22] = Drug level in dog hepatocytes treated with [3H]-3-(4-(6-(5-(4-Methoxyphenyl)-1,3,4-oxadiazol-2-yl)-1H-benzo[d]imidazol-2-yl)-3,5-dimethylphenyl)-2,2-dimethylpropanoic acid at 12.5 uM after 18 hrs; assay type: ADME, cell-based, Canis lupus familiaris, Hepatocyte; how it was run: as §3
# [23] = Plasma concentration in high fat diet-fed dog at 5 mg/kg, po qd administered via gavage measured after twenty-ninth dose; assay type: ADME, organism-based, Canis lupus familiaris
# [24] = Plasma concentration in high fat diet-fed dog at 5 mg/kg, po administered via gelatin capsule after 90 mins
# Plasma = experiment: Unbound concentration in dog plasma at 5 mg/kg, po after 24 hrs; assay type: ADME, organism-based, Canis lupus familiaris; details: in vivo
# Canis familiaris [25] = experiment: Antiobesity activity in high fat diet-fed dog assessed as reduction in body weight gain at 5 mg/kg, po qd administered via gelatin capsule after 21 days relative to vehicle control; parameters: scale not given: the % may be the effect or the level left
# [26] = AUC (0 to 24 hrs) in dog plasma at 5 mg/kg, po after 24 hrs; assay type: ADME, organism-based, Canis lupus familiaris; parameters: time < 24 hr, dose 5 mg/kg, route oral
# [27] = Protein binding in dog plasma at 5 mg/kg, po after 24 hrs; assay type: ADME, organism-based, Canis lupus familiaris; details: read-out: PPB (converted)
compound,measurement,setting,value
Cc1cc(CC(C)(C)C(=O)O)cc(C)c1-c1nc2ccc(C(=O)Nc3ccc4ccccc4n3)cc2[nH]1,clearance,[1],5.5 mL/min/kg
same,solubility at 24 h,[2],8 µM
same,IC50,[3],954 nM
same,Vd,[4],0.4 L/kg
same,Papp B→A,[5],12.4 ×10⁻⁶ cm/s
same,Cmax,[6],1720 nM
same,Papp A→B,[7],3.5 ×10⁻⁶ cm/s
same,bioavailability,[8],23%
same,Tmax,[9],30 min
same,AUC(0-t) at 8 h,[10],4.23 µM·h
same,half-life,[11],48 min
same,AUC(0-t) at 8 h,[12],6.11 µM·h
Cc1cc(CCC(=O)O)cc(C)c1-c1nc2ccc(C(=O)Nc3ccc4ccccc4n3)cc2[nH]1,clearance,[1],6.9 mL/min/kg
same,IC50,[3],913 nM
same,bioavailability,[13],2%
same,Vd,[4],0.4 L/kg
same,Papp B→A,[5],14.1 ×10⁻⁶ cm/s
same,AUC(0-t) at 8 h,[14],0.405 µM·h
same,Papp A→B,[7],1.4 ×10⁻⁶ cm/s
same,Cmax,[15],333 nM
same,half-life,[11],102 min
same,Tmax,[16],24 min
same,AUC(0-t) at 8 h,[12],5.23 µM·h
COc1ccc(-c2nnc(-c3ccc4nc(-c5c(C)cc(CC(C)(C)C(=O)O)cc5C)[nH]c4c3)o2)cc1,Activity,Rattus norvegicus,Active
same,AUC,Canis familiaris [17],308000 ng·h/mL
same,Activity,Homo sapiens,Dose-dependent effect
same,Ratio IC50,[18],9
COc1ccc(-c2nnc(-c3ccc4nc(-c5c(C)cc(CCC(=O)O)cc5C)[nH]c4c3)o2)cc1,clearance,[1],21 mL/min/kg
same,IC50,[3],181 nM
same,Vd,[4],0.7 L/kg
same,Papp B→A,[5],9.2 ×10⁻⁶ cm/s
same,Cmax,[6],40 nM
same,Papp A→B,[7],1.4 ×10⁻⁶ cm/s
same,bioavailability,[8],2%
same,Tmax,[9],30 min
same,AUC(0-t) at 8 h,[10],0.103 µM·h
same,half-life,[11],96 min
same,AUC(0-t) at 8 h,[12],1.69 µM·h
Cc1cc(CCC(=O)O)cc(C)c1-c1nc2ccc(C(=O)Nc3ccc(C(C)(C)C)cc3)cc2[nH]1,Ratio IC50,[18],10
Cc1cc(CC(C)(C)C(=O)O)cc(C)c1-c1nc2ccc(-c3nnc(-c4ccc(O)cc4)o3)cc2[nH]1,Drug metabolism,[19],Metabolite_Detected
same,Drug metabolism,[20],Metabolite_Detected
same,Drug metabolism,[21],Metabolite_Detected
same,Drug metabolism,[22],Metabolite_Detected
COc1ccc(-c2nnc(-c3ccc4nc(-c5c(C)cc(CC(C)(C)C(=O)O[C@@H]6O[C@H](C(=O)O)[C@@H](O)[C@H](O)[C@H]6O)cc5C)[nH]c4c3)o2)cc1,Drug metabolism,[19],Metabolite_Detected
same,Drug metabolism,[20],Metabolite_Detected
same,Drug metabolism,[21],Metabolite_Detected
same,Drug metabolism,[22],Metabolite_Detected
COc1ccc(-c2nnc(-c3ccc4nc(-c5c(C)cc(CC(C)(C)C(=O)O)cc5C)[nH]c4c3)o2)cc1.[Na+],concentration at 29 days,[23],930 nM
same,concentration at 1.5 h,[24],738 nM
same,Cp(f),Plasma,2 nM
same,Activity,Canis familiaris [25],11%
same,AUC(0-t) at 24 h,[26],5.27 µM·h
same,fraction unbound at 24 h,[27],0.009
